Results reported in ChEMBL document CHEMBL1154229 (Bioorg Med Chem Lett, 2009).

Assays:
[1] = biological target: T1, Bifunctional epoxide hydrolase 2 (Homo sapiens, UniProt P34913); assay: Inhibition of human soluble epoxide hydrolase
T1 sequence (P34913 whole entry): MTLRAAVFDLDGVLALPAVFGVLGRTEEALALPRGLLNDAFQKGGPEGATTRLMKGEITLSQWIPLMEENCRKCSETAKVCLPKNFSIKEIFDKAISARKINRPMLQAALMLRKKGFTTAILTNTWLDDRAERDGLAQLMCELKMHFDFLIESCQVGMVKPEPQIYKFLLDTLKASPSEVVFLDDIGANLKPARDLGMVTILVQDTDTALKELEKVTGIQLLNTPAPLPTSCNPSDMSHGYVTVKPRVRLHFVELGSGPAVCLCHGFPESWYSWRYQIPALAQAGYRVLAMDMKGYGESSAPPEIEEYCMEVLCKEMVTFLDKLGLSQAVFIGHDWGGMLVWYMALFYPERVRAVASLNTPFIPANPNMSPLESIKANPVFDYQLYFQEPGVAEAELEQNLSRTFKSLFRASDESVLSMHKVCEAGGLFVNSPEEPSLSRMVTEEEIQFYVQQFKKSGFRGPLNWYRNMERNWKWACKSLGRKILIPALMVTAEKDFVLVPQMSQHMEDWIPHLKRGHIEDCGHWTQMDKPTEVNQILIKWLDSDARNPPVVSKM

[2] = biological target: T2, Bifunctional epoxide hydrolase 2 (Rattus norvegicus, UniProt P80299); assay: Inhibition of rat soluble epoxide hydrolase
T2 sequence (P80299 whole entry): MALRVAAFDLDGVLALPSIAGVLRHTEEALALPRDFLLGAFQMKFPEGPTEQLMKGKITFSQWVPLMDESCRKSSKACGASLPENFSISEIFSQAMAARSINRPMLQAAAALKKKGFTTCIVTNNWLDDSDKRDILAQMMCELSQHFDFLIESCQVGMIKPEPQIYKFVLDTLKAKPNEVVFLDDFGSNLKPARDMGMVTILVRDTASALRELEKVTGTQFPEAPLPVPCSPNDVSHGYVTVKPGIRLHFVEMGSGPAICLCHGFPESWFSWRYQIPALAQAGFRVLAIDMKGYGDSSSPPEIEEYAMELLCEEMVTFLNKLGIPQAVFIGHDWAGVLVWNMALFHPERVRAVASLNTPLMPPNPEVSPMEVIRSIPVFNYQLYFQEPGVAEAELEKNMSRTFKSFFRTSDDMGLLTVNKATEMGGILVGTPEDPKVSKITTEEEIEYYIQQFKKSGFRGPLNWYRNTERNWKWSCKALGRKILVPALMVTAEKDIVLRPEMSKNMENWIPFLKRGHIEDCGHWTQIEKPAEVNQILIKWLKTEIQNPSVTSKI

[3] = biological target: T1, Bifunctional epoxide hydrolase 2; assay: Inhibition of human soluble epoxide hydrolase in HEK293 cells assessed as DHET production; type: cell-based
In short: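 Whole-cell 14,15-DHET production assay in HEK293 cells, run with or without 10% human serum. Values come from one or two experiments, each in triplicate, with repeats within 20%.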

[4] = biological target: T3, Epoxide hydrolase 1 (Homo sapiens, UniProt P07099); assay: Inhibition of human microsomal epoxide hydrolase
T3 sequence (P07099 whole entry): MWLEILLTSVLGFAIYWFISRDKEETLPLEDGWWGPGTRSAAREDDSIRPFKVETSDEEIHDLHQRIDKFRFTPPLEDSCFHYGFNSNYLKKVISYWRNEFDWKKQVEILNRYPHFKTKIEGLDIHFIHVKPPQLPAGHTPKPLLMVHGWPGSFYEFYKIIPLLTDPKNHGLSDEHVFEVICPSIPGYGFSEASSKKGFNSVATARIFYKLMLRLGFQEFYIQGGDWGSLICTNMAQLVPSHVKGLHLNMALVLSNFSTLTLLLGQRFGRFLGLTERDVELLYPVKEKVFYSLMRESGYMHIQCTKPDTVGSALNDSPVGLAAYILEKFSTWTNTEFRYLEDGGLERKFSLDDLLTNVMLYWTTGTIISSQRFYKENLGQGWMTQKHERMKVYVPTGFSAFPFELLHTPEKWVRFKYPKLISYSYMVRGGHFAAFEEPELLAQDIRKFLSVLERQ
In short: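 Human mEH used as the counterscreen enzyme. Values come from one or two experiments, each in triplicate, with repeats within 20%.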

[5] = biological target: Cytochrome P450 2C9 (Homo sapiens, UniProt P11712); assay: Inhibition of CYP2C9; type: ADME
[6] = biological target: Cytochrome P450 2D6 (Homo sapiens, UniProt P10635); assay: (§1) Inhibition of CYP2D6; type: ADME
[7] = biological target: Cytochrome P450 3A4 (Homo sapiens, UniProt P08684); assay: Inhibition of CYP3A4; type: ADME
[8] = Inhibition of potassium channel IKr
[9] = biological target: Sodium channel protein type 5 subunit alpha (Homo sapiens, UniProt Q14524); assay: Inhibition of Nav1.5 channel
[10] = Bioavailability in rat at 1 mg/kg, iv and 2 mg/kg, po; type: ADME, organism-based; details: in vivo
In short: (§2)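 Rats dosed IV at 1 mg/kg (n = 2) and PO at 2 mg/kg (n = 3). Blood drug levels measured by LC/MS/MS after protein precipitation with acetonitrile.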

[11] = Clearance in rat at 1 mg/kg, iv and 2 mg/kg, po; type: ADME, organism-based; details: in vivo; in short: as §2
[12] = Volume of distribution at steady state in rat at 1 mg/kg, iv and 2 mg/kg, po; type: ADME, organism-based; details: in vivo, read-out: Vdss; in short: as §2
[13] = Half life in rat at 1 mg/kg, iv and 2 mg/kg, po; type: ADME, organism-based; details: in vivo; in short: as §2
[14] = biological target: L-type calcium channel; assay: Inhibition of calcium channel diltiazem binding site
[15] = biological target: CYP2D6 (Homo sapiens, UniProt P10635); assay: as §1; type: ADME
Chain of CYP2D6 (P10635 whole entry): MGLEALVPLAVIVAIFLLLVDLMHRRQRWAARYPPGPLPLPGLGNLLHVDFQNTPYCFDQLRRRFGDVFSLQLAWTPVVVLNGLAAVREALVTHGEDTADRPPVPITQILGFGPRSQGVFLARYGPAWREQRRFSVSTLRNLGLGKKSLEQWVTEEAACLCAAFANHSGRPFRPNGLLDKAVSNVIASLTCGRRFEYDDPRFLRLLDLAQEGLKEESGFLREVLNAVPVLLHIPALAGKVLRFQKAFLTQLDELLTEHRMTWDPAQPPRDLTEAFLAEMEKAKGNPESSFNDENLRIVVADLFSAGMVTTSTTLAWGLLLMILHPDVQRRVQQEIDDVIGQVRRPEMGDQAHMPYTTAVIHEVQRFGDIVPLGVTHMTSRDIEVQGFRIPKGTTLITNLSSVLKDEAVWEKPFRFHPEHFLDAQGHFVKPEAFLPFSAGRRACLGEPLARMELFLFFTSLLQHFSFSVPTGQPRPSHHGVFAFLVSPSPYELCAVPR

Chain of Sodium channel protein type 5 subunit alpha (Q14524 whole entry): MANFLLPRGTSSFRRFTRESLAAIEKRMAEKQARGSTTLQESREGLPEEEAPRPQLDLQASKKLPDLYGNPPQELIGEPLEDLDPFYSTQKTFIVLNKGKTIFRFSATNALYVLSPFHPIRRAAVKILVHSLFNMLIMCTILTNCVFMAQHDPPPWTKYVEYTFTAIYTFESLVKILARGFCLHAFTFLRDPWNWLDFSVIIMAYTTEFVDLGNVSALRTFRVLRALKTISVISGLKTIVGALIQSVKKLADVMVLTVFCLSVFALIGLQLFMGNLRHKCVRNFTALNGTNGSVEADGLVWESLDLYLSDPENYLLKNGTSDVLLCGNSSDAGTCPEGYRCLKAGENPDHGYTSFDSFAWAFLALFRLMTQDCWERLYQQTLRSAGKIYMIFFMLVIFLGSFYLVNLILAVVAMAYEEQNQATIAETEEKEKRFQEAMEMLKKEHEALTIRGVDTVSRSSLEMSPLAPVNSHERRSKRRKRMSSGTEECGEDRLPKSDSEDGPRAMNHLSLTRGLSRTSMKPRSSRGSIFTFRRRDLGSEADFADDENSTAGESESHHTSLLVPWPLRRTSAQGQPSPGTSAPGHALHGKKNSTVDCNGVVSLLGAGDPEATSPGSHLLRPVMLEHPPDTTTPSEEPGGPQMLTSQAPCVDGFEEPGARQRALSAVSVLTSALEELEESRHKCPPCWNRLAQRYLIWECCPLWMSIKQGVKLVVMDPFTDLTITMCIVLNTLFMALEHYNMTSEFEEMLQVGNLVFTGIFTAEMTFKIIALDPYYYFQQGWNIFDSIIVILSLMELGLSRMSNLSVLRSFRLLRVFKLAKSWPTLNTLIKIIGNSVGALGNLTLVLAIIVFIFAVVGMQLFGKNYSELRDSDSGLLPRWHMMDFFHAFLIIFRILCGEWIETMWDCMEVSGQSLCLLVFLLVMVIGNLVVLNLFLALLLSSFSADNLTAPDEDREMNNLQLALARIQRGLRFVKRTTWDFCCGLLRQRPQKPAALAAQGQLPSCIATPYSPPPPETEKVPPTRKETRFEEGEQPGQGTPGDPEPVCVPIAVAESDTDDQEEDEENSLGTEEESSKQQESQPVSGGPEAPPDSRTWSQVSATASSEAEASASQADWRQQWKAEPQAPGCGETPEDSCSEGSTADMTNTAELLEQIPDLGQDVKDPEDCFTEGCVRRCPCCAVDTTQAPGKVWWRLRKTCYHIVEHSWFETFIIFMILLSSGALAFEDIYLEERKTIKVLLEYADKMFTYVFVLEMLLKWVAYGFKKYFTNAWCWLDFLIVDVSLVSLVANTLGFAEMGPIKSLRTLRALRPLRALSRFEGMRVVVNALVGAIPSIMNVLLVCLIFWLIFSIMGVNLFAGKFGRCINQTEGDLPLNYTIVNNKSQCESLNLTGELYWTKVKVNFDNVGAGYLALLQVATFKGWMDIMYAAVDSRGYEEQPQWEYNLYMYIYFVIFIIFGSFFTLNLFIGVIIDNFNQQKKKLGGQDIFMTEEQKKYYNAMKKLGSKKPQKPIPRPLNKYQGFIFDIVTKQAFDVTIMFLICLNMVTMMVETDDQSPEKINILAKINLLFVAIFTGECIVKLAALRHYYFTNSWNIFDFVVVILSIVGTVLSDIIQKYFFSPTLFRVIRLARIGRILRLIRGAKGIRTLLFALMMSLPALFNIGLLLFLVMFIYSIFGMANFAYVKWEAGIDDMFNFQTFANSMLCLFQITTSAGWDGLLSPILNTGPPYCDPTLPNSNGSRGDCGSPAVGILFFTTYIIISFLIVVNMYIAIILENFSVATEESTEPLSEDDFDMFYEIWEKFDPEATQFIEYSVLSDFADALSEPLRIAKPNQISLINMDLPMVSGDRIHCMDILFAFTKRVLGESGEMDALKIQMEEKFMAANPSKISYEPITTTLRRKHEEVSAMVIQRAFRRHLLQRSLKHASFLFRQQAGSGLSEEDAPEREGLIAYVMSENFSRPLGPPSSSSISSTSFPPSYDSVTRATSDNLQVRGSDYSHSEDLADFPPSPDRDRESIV
Chain of Cytochrome P450 2C9 (P11712 whole entry): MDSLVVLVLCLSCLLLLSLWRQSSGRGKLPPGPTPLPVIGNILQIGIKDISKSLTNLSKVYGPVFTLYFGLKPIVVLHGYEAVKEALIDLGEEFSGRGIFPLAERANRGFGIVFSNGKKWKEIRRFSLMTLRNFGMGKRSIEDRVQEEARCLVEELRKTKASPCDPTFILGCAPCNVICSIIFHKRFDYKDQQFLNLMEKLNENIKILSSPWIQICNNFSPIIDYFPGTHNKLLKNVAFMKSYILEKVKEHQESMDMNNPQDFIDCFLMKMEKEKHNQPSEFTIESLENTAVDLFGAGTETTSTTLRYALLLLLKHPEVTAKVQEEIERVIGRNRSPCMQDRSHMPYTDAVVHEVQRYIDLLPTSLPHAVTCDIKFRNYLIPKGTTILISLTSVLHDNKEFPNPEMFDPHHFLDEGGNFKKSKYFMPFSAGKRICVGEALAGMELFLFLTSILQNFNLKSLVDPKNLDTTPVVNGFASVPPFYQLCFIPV
Chain of Cytochrome P450 2D6 (P10635 whole entry): as the sequence (P10635 whole entry) above
Chain of Cytochrome P450 3A4 (P08684 whole entry): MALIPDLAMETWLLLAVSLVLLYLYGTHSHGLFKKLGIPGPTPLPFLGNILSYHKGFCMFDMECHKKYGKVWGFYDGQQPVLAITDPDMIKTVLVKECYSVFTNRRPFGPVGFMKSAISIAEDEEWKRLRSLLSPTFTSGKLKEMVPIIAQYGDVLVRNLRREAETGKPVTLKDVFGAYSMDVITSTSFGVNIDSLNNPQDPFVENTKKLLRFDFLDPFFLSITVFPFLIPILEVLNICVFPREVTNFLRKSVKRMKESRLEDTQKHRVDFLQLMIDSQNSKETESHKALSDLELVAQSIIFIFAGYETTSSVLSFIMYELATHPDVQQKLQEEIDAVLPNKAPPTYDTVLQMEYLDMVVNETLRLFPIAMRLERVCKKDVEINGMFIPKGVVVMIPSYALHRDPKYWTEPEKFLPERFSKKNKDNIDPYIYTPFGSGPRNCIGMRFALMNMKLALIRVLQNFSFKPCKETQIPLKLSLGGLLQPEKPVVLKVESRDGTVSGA

Compound	IC50 [1] [µM]	IC50 [2] [µM]	IC50 [3] [µM]	IC50 [4] [µM]	IC50 [5] [µM]	IC50 [6] [µM]	IC50 [7] [µM]	IC50 [8] [µM]	IC50 [9] [µM]	bioavailability [10] [%]	clearance [11] [mL/min/kg]	Vd [12] [L/kg]	half-life [13] [h]	IC50 [14] [µM]	IC50 [15] [µM]
O=C(Nc1ccc(Cl)cc1)N1CCCC(CCc2nn[nH]n2)(c2ccccc2)C1 (configuration not stated)	0.005	0.059	< 0.001	> 100	> 10	10	< 10	3	> 10	0.17	124	1.4	0.39	–	–
O=C(Nc1ccc(Cl)cc1)N1CCCC(CCO)(c2ccccc2)C1 (configuration not stated)	0.001	0.015	< 0.001	> 100	< 10	10	> 10	0.07	> 10	–	–	–	–	0.9	–
O=C(O)CC1(c2ccccc2)CCCN(C(=O)Nc2ccc(Cl)cc2)C1 (configuration not stated)	0.052	0.398	0.038	> 100	> 10	> 10	> 10	> 30	> 10	–	–	–	–	> 30	–
CC1(c2ccccc2)CCCN(C(=O)N[C@H]2C[C@@H]2c2ccccc2)C1 (some centres not stated)	0.001	0.004	< 0.001	> 100	< 10	–	< 10	26	> 10	–	–	–	–	10	–
O=C(O)CCC1(c2ccccc2C(F)(F)F)CCCN(C(=O)Nc2ccc(Cl)cc2)C1 (configuration not stated)	0.016	0.07	< 0.001	> 100	> 10	> 10	> 10	> 30	> 10	–	–	–	–	> 30	–
O=C(O)CCCCC1(c2ccccc2)CCCN(C(=O)Nc2ccc(Cl)cc2)C1 (configuration not stated)	0.005	0.12	< 0.001	> 100	> 10	> 10	> 10	> 30	> 10	–	–	–	–	> 30	–
NC(=O)CCC1(c2ccccc2)CCCN(C(=O)Nc2ccc(Cl)cc2)C1 (configuration not stated)	–	0.026	< 0.001	> 100	> 10	> 10	> 10	7	–	13	116	0.88	4.4	–	–
CC1(c2ccccc2)CCCN(C(=O)NCc2ccc(Cl)cc2Cl)C1 (configuration not stated)	< 0.001	0.003	–	–	> 10	–	< 10	20	< 10	–	–	–	–	2	< 10
O=C(O)CCC1(c2ccccc2)CCCN(C(=O)Nc2ccc(Cl)cc2)C1 (stereo in doubt; 2b)	–	0.076	0.004	> 100	> 10	> 10	> 10	> 30	> 10	84	4	0.8	3.2	> 30	–
CC1(c2ccccc2)CCCN(C(=O)Nc2ccc(Cl)cc2)C1 (configuration not stated)	0.001	0.005	< 0.001	> 100	> 10	> 10	< 10	12	> 10	13	43	12	3.9	1.7	–
O=C(O)CCC1(c2ccc(C(F)(F)F)cc2)CCCN(C(=O)Nc2ccc(Cl)cc2)C1 (configuration not stated)	0.005	0.12	< 0.001	> 100	> 10	> 10	> 10	> 30	> 10	–	–	–	–	> 30	–
O=C(Nc1ccc(Cl)cc1)N1CCCC(CCCO)(c2ccccc2)C1 (configuration not stated)	0.0013	0.01	< 0.001	> 100	< 10	> 10	< 10	6	> 10	–	–	–	–	5	–
CC1(c2ccccc2)CCCN(C(=O)NCc2ccc(-c3ccccn3)cc2)C1 (configuration not stated)	0.001	0.003	< 0.001	47	< 10	10	< 10	4	> 10	–	–	–	–	0.5	–
CC1(c2ccccc2)CCCN(C(=O)NCc2ccc(-c3ccc4[nH]ccc4c3)cc2)C1 (configuration not stated)	–	0.006	0.003	14	< 10	10	> 10	0.8	> 10	–	–	–	–	1	–
